Experimental data reported in ChEMBL document CHEMBL1158336, “Synthesis, antitubercular activity and docking study of novel cyclic azole substituted diphenyl ether derivatives” (2009).
In brackets after ≈: the same amount, converted by molar mass.

tested on: Mycobacterium tuberculosis; test: Antimycobacterial activity against Mycobacterium tuberculosis H37Rv after 6 weeks; assay type: functional
How it was run: (§1)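 Lowenstein–Jensen slope method. Compounds dissolved in DMSO, diluted in DMSO, and an aliquot mixed into L.J. medium at 0.8 mL per 7.2 mL. Slopes set and sterilised at 75–80 °C for 3 days. M. tuberculosis H37Rv suspended with glass beads in sterile water and inoculated by 3 mm nichrome loop. DMSO-only and compound-free media served as controls.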

Row | SMILES | MIC
1 | CO[C@H]1/C=C/O[C@@]2(C)Oc3c(C)c(O)c4c(O)c(c(/C=N/N5CCN(C)CC5)c(O)c4c3C2=O)NC(=O)/C(C)=C\C=C\[C@H](C)[C@H](O)[C@@H](C)[C@@H](O)[C@@H](C)[C@H](OC(C)=O)[C@@H]1C [RIFAMPIN] | 0.06 µg/mL (≈ 0.0729 µM)
2 | Oc1cc(Cl)ccc1Oc1ccc(Cl)cc1Cl [TRICLOSAN] | 5 µg/mL (≈ 17.3 µM)
3 | NNC(=O)c1ccncc1 [ISONIAZID] | 0.01 µg/mL (≈ 0.0729 µM)

tested on: Mycobacterium tuberculosis; test: Antimycobacterial activity against Mycobacterium tuberculosis H37Rv at 1 ug/ml after 6 weeks; assay type: functional; how it was run: as §1

Row | SMILES | Activity
4 | S=c1[nH]nc(-c2cccc(Oc3ccccc3)c2)o1 | 100%
5 | S=c1[nH]nc(-c2cccc(Oc3ccccc3)c2)n1-c1ccccc1 | 100%
6 | S=c1[nH]nc(-c2ccccc2Oc2ccccc2)o1 | 100%
7 | S=c1[nH]nc(-c2ccc(Oc3ccccc3)cc2)n1-c1ccccc1 | 100%
8 | Oc1cc(Cl)ccc1Oc1ccc(Cl)cc1Cl [TRICLOSAN] | 100%
9 | COc1ccc(-c2coc(-c3cccc(Oc4ccccc4)c3)n2)cc1 | 100%
10 | O=C(c1ccccc1)N1N=C(c2ccccn2)CC1c1ccc(Oc2ccccc2)cc1 (centres undefined) | 100%
11 | c1ccc(Oc2cccc(-c3nc(-c4ccccc4)co3)c2)cc1 | 100%
12 | Clc1ccc(-c2coc(-c3cccc(Oc4ccccc4)c3)n2)cc1 | 100%
13 | S=c1[nH]nc(-c2ccc(Oc3ccccc3)cc2)o1 | 100%
14 | S=c1[nH]nc(-c2ccccc2Oc2ccccc2)n1-c1ccccc1 | 100%
